# Source: PubChem BioAssay
# Sampled rows, rich in hits. Any-hit rate of the full collection: about 1.7%.
# A3G deaminase: APOBEC3G DNA deaminase inhibitors, primary screen, biochemical, fluorescence, single-stranded DNA substrate, uHTS; DNA dC->dU-editing enzyme APOBEC-3G (Homo sapiens), Q9HC16; recombinant A3G, ssDNA deamination FAM/TAMRA fluorescence; inhibition, % at 20 µM; 330,000 tested, 0.28% active; AID 493012, 2011;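 active = inhibition of at least 40% at 20 µM, with no more than 30% in the related APOBEC3A deaminase screen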;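 also: plate controls were DMSO wells with A3G for no effect and wells lacking A3G enzyme for full effect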
# Target sequence (Q9HC16 whole entry, looked up): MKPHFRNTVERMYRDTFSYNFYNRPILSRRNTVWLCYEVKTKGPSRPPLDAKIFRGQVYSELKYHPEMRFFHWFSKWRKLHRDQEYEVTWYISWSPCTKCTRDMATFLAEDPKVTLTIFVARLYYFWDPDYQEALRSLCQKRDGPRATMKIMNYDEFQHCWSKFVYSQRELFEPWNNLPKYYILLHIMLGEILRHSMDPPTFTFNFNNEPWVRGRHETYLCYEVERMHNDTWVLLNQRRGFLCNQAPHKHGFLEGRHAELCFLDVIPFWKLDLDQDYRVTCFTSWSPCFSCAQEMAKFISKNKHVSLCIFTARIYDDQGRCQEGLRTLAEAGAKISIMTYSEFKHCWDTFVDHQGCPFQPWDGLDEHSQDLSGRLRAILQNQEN
# CAL PDZ FP-1: CAL PDZ peptide-binding inhibitors, primary screen, biochemical, fluorescence polarization, Cer-tagged CAL PDZ, HTS; 330,000 tested, 0.02% active; inhibition, % at 20 µM; purified CAL PDZ, TMR-peptide fluorescence polarization, 1 h; Golgi-associated PDZ and coiled-coil motif-containing protein (Homo sapiens), Q9HD26;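 active = highest replicate inhibition of at least 40%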;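 also: plate controls were DMSO neutral control wells for no effect and unlabeled competitor peptide control wells for full effect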
#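 Assay system – tagged CAL PDZ protein CerCALP, purified · Timing – 1 h at RT · Compound – single point, 20 µM · Measured by – fluorescence polarization from S- and P-plane intensities, G-factor corrected · Evaluation – inhibition from polarization loss · Probe or stimulus – TMR reporter peptide T*-PRC34 · Buffer or medium – pH 7.4 phosphate-saline buffer, reducing agent, detergent, IgG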
# A3A deaminase: APOBEC3A ssDNA deaminase inhibitors, primary screen, selectivity assay for APOBEC3G inhibitor project, biochemical, FAM/TAMRA oligo cleavage fluorescence | DNA dC->dU-editing enzyme APOBEC-3A (Homo sapiens), P31941 | recombinant A3A, FAM/TAMRA ssDNA deamination fluorescence | inhibition, % at 20 µM | 330,000 tested, 0.41% active;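 active = at least 40% inhibition at 20 µM here, with at most 30% in a related deaminase screen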;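 also: plate controls were A3A with DMSO for no effect and wells lacking A3A enzyme for full effect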
# Target sequence (P31941 whole entry, looked up): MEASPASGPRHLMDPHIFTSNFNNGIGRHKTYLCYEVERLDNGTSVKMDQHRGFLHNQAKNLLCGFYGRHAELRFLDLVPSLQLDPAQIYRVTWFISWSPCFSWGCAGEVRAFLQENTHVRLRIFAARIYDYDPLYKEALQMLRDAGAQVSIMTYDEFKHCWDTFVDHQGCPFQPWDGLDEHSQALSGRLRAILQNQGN
# CAL PDZ FP-2: untagged CAL PDZ binding inhibitors, primary screen, biochemical, fluorescence polarization, HTS | inhibition, % at 24.9 µM | Golgi-associated PDZ and coiled-coil motif-containing protein (Homo sapiens), Q9HD26 | 300,000 tested, 0.92% active | purified CAL PDZ, TMR-peptide fluorescence polarization, 1 h;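 active = mean inhibition of at least 30% with at least half of replicates also reaching 30%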;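 also: 0% = DMSO neutral control and 100% = excess unlabeled competitor peptide PRC23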
# Keap1 Nrf2 FP: Keap1-Nrf2 protein-protein interaction inhibitors, primary screen, biochemical, fluorescence polarization, single point; inhibition, % at 9.4 µM; 340,000 tested, 0.15% active; Keap1 Kelch-Nrf2 peptide fluorescence polarization, 1536-well; AID 504523, 2011; in the data active = inhibition above about 12%;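 also: human Keap1 Kelch domain with fluorescein labeled Nrf2 9mer peptide probe; 0% = neutral control wells and 100% = peptide positive control; higher means more block of Keap1 binding to Nrf2 peptide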
# C-LANA FP: inhibitors of KSHV C-LANA binding to DNA, primary screen, biochemical, fluorescence polarization, FAM-LBS DNA, MBP-C-LANA, single point. Kaposi's sarcoma herpesvirus LANA C-terminal domain (residues 932-1162) DNA binding. AID 504423, 2011. inhibition, % at 9 µM. 340,000 tested, 0.078% active;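 active = highest replicate inhibition at or above 60% at 9 µM, even if other replicates fall short; inactive = all replicates below 60% inhibition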;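 also: 0% = neutral control wells and 100% = 4 µM acridine orange control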
# A3A conf: APOBEC3A deaminase inhibitors, retest, confirmation, selectivity assay for APOBEC3G inhibitor project, biochemical, single concentration, fluorescence readout | recombinant A3A, ssDNA deaminase UDG fluorescence assay | shares compounds with A3A deaminase | inhibition, % at 20 µM | AID 493151, 2011 | 1,400 tested, 63% active;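 active = inhibition reaching a set limit, 80% of the first screen's cutoff, at 20 µM in any replicate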;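 also: plate controls were DMSO wells with A3A for no effect and wells lacking A3A enzyme for full effect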
# UDG ctr A3A: E. coli UDG inhibitors, confirmation, counter-screen for APOBEC3A inhibitor project, biochemical, single concentration, fluorescence, FAM/TAMRA oligo; shares compounds with A3A deaminase; UDG counterscreen, FAM/TAMRA uracil oligo fluorescence; inhibition, % at 20 µM; 1,000 tested, under 10 active; call rule not given here
# Active calls of the source: *; x = no result given.
SMILES,A3G deaminase,CAL PDZ FP-1,A3A deaminase,CAL PDZ FP-2,Keap1 Nrf2 FP,C-LANA FP,A3A conf,UDG ctr A3A
O=C(O)c1ccc(S(=O)(=O)N2CCCc3ccccc32)cc1,-8,0,-6,-6,-4,-1,x,x
CC(=O)Nc1nc2c(ccc3ccccc32)s1,9,-2,49*,3,-2,1,13,x
CCCN(CCC)C1=CC(=[N+]2CCCC2)CC(C)(C)C1,27,0,60*,0,3,1,31,x
CCCCN(C(=O)c1ccc(S(=O)(=O)N(C)c2ccccc2)cc1)c1c(N)n(CCC)c(=O)[nH]c1=O,x,-2,x,x,-6,1,x,x
Cn1c(=O)c2ncn(CC(=O)NC3CCCCCC3)c2n(C)c1=O,12,-2,43*,-4,5,2,15,x
CC1(C)CC(N2CCOCC2)=CC(=[N+]2CCOCC2)C1,25,0,66*,x,7,-1,69*,1
CCCCNC(=O)c1onc(CSc2cc(C)cc(C)c2)c1C(=O)NCCCC,11,-2,2,-5,0,2,x,x
CC(=O)c1c(C)cc(C)c(CSc2ccccn2)c1C,15,x,59*,-2,-1,2,58*,1
COc1ccc(NS(=O)(=O)c2ccc3c(c2)[C@H]2C=CC[C@H]2[C@@H](c2ccc(C(=O)O)cc2)N3)cc1,28,-2,49*,-3,3,113*,29*,1
CSc1ccccc1NC(=O)C1CCN(S(C)(=O)=O)CC1,-4,x,-6,-3,2,1,x,x
Cc1cccc(NC(=O)CSc2ccc(C(N)=O)cc2[N+](=O)[O-])c1C,23,0,44*,-1,2,-1,6,x
Cc1ccccc1N/N=C/c1c(C)nc2ccccn12,-3,2,1,-1,2,-1,x,x
COc1ccc(N2CCN(C(=O)COc3ccc4ccccc4c3)CC2)cc1,-2,0,46*,1,-2,0,2,-2
COc1ccc(C(=O)NCC(=O)N/N=C/c2cccnc2)cc1OC,-8,-1,-4,-1,0,0,x,x
CCOc1cc(N2CCOCC2)c(OCC)cc1NC(=O)c1ccc(C)cc1,-9,-1,0,-1,-1,1,x,x
Cc1ccc(N2CC(C(=O)Nc3cccc(C(=O)NC4CC4)c3)CC2=O)cc1 (centres undefined),7,-2,41*,-3,1,1,23,x
CCN(CC)C(=O)CSc1nc(-c2ccccc2)cc(=O)[nH]1,-2,0,1,1,-4,0,x,x
CCn1c2ccccc2c2cc(/C=C(/C#N)C(N)=S)ccc21,x,0,x,-2,-11,-1,x,x
O=C(CNC(=O)c1ccccc1)N=Nc1c(O)[nH]c2ccc(Br)cc12,-1,-2,-3,14,-1,1,x,x
COC(=O)c1cc(C(=O)OCC(=O)N2c3ccccc3NC(=O)C2(C)C)cc([N+](=O)[O-])c1,-6,1,97*,-5,0,2,-3,-1
CCCCNS(=O)(=O)c1ccc2nc(-c3cccnc3)cc(C(=O)NCC(OC)OC)c2c1,-5,-1,-2,-4,0,-2,x,x
CN1CCCN(S(=O)(=O)c2ccccc2)CC1,17,1,67*,-3,4,1,61*,-2
COCC(=O)N(Cc1cc2cc(OC)ccc2[nH]c1=O)c1ccccc1,-4,-1,-5,0,-2,0,x,x
CCN1C(=NCc2ccc(OC)cc2)N[C@@H](c2ccccc2)C(C(=O)OC)=C1C,12,-6,92*,-20,0,3,66*,-3
CC[C@@]1(C(=O)OC)N[C@H](CN(C)C(=O)c2ccc(C)cc2)[C@@H]2C(=O)N(Cc3ccccc3)C(=O)[C@@H]21,-6,1,-3,0,-3,2,x,x
SMILES,A3G deaminase,CAL PDZ FP-1,A3A deaminase,CAL PDZ FP-2,Keap1 Nrf2 FP,C-LANA FP,A3A conf,UDG ctr A3A
CCc1ccc(NC(=O)CN(CC(=O)Nc2ccc(CC)cc2)CC(C)O)cc1 (centres undefined),-4,1,1,4,-1,3,x,x
CC(C[N+](C)(C)C)OC(=O)C1(c2ccccc2)CCCC1 (centres undefined),14,0,44*,x,-6,11,66*,-3
CCOC(=O)C1=C(C)N=C2SC(C(=O)OC)=CC(=O)N2C1c1ccc(F)cc1 (centres undefined),-9,-2,54*,-2,-5,0,-1,-3
Cc1ccc2c(c1)S/C(=C\c1cccc[n+]1C)N2CCO,26,1,58*,2,-4,-1,89*,4
Cc1cc(/C=N/NC(=O)c2cccc(N(C)C)c2)c(C)n1-c1cc(C(=O)O)cc(C(=O)O)c1,25,0,66*,-6,-2,26,65*,1
Cc1cccc(C2(c3cccc(C)c3)CC2C(=O)Nc2ccc([N+](=O)[O-])cc2O)c1 (centres undefined),-7,0,-2,-9,4,4,x,x
Cc1cc(NC(=O)CCC(=O)N(CC(=O)NCC2CCCO2)c2ccc(C)c(C)c2)no1 (centres undefined),-4,0,-5,-4,-5,1,x,x
c1ccc2c(c1)nc(N1CCCCCC1)c1ccccc12,12,0,67*,-4,-3,-1,67*,-2
CN(Cc1ccc(F)cc1)C(=O)c1cc(COc2ccc(-n3cncn3)cc2)on1,-6,-3,-4,-3,-4,0,x,x
CCCN(CC(=O)Nc1cc(Cl)ccc1Cl)C(=O)/C=C/c1ccco1,-3,-1,77*,-8,3,0,1,-2
COc1cc(C(=O)N=c2sccn2C)c([N+](=O)[O-])cc1OC,10,-2,53*,1,1,-1,6,x
C=CCN1/C(=C2/SC(=S)N(C)C2=O)Sc2ccccc21,23,x,96*,x,x,x,64*,x
